In test [1] the target is Mitogen-activated protein kinase kinase kinase 11 (Homo sapiens) (UniProt Q16584). The test can be described thus: Inhibition of human MLK3 at 1 uM by radiometric method relative to control. The procedure, abridged: (§1)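 Percent inhibition of kinase activity at a single compound concentration, measured by the outsourced Eurofins KinaseProfiler panel. Values are the mean of two independent experiments.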

Another test has as its system HepG2. The test can be described thus: Antiproliferative activity against human HepG2 cells assessed as inhibition of cell viability at 500 nM after 72 hrs by CCK-8 assay relative to control. Type of test: functional. The note with it: HepG2, 72 h. The procedure, abridged:
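Single-concentration viability screen using CCK-8. Cells were seeded at 3000/well and treated for 72 h. A450 read after 1-4 h with reagent. Percent inhibition calculated against untreated control and blank wells as (Ac−As)/(Ac−Ab)×100%.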
(Tetrazolium assays rely on reduction of a dye to a coloured formazan, in cell work by metabolically active cells.)

Test [2] has as its target Tyrosine-protein kinase JAK2 (Homo sapiens) (UniProt O60674). The test can be described thus: Inhibition of recombinant human JAK2 (808 to end residues) at 1 uM using KTFCGTPEYLAPEVRREPRILSEEEQEMFRDFDYIADWC as substrate measured after 40 mins in presence of [gamma33P]ATP by scintillation counting method relative to control.
Test [3] has as its system Hepatocyte growth factor receptor (Homo sapiens), P08581 [Y1230D]. In words: Inhibition of recombinant human MET A1209G/V1290L/Y1248D mutant (974 to end residues) at 1 uM using KKKGQEEEYVFIE as substrate measured after 40 mins in presence of [gamma33P]ATP by scintillation counting method relative to control.
Test [4] has as its target Tyrosine-protein kinase FRK (Homo sapiens) (UniProt P42685). The test can be described thus: Inhibition of human PTK5 (218 to end residues) at 1 uM using GGEEEEYFELVKKKK as substrate measured after 40 mins in presence of [gamma33P]ATP by scintillation counting method relative to control. The method in brief:
as §1

In test [5] the test system is Mitogen-activated protein kinase 14 (Homo sapiens), Q16539 [T106M]. The test can be described thus: Inhibition of recombinant full-length human SAPK2a T106M mutant at 1 uM using myelin basic protein as substrate measured after 40 mins in presence of [gamma33P]ATP by scintillation counting method relative to control.
For test [6], the target named is Mitogen-activated protein kinase kinase kinase kinase 5 (Homo sapiens) (UniProt Q9Y4K4). The test can be described thus: Inhibition of recombinant full-length human MAP4K5 at 1 uM using MBP as substrate measured after 40 mins in presence of [gamma33P]ATP by scintillation counting method relative to control.
For test [7], the species on record is Homo sapiens. The test can be described thus: Inhibition of recombinant full-length human PI3K p110alpha/p65alpha (1 to 571 residues) at 1 uM using phosphatidylinositol-4, 5-bisphosphate as substrate measured after 40 mins by HTRF assay relative to control. The procedure, abridged:
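Single-point inhibition at 1 µM was measured in the Eurofins KinaseProfiler panel. Values are the mean of two independent experiments.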

Test [8] addresses Myotonin-protein kinase (Homo sapiens) (UniProt Q09013). The test can be described thus: Inhibition of recombinant human DMPK (1 to 549 residues) at 1 uM using KKSRGDYMTMQIG as substrate measured after 40 mins in presence of [gamma33P]ATP by scintillation counting method relative to control.
Test [9] relates to A549. In words: Inhibition of tumorsphere formation in human A549 cells after 2 weeks by microscopic analysis. Format: functional, cell-based.
Test [10] has as its target Serine/threonine-protein kinase Sgk3 (Homo sapiens) (UniProt Q96BR1). In words: Inhibition of human SGK3 (119 to end residues) at 1 uM using GRPRTSSFAEGKK as substrate measured after 40 mins in presence of [gamma33P]ATP by scintillation counting method relative to control. The procedure, abridged: as §1
The test system of test [11] is Protein kinase C eta type (Homo sapiens), P24723 [UNDEFINED MUTATION]. In words: Inhibition of recombinant human PKCeta V108L/G109R/L392Q mutant (2 to end residues) at 1 uM using ERMRPRKRQGSVRRRV as substrate measured after 40 mins in presence of [gamma33P]ATP by scintillation counting method relative to control.
The species named for test [12] is Homo sapiens. The test can be described thus: Inhibition of recombinant human Mer H628Q/R794A mutant (557 to 882 residues) at 1 uM using GGMEDIYFEFMGGKKK as substrate measured after 40 mins in presence of [gamma33P]ATP by scintillation counting method relative to control.
The target of test [13] is Dual specificity mitogen-activated protein kinase kinase 3 (Homo sapiens) (UniProt P46734). The test can be described thus: Inhibition of human MKK3 at 1 uM by radiometric method relative to control. The procedure, abridged:
as §1

In test [14] the target is Testis-specific serine/threonine-protein kinase 2 (Homo sapiens) (UniProt Q96PF2). In words: Inhibition of recombinant full-length human TSSK2 at 1 uM using KKKVSRSGLYRSPSMPENLNRPR as substrate measured after 40 mins in presence of [gamma33P]ATP by scintillation counting method relative to control.
For test [15], the target named is Mitogen-activated protein kinase 12 (Homo sapiens) (UniProt P53778). The test can be described thus: Inhibition of recombinant full-length human SAPK3 at 1 uM using myelin basic protein as substrate measured after 40 mins in presence of [gamma33P]ATP by scintillation counting method relative to control.
Test [16] addresses Serine/threonine-protein kinase PAK 6 (Homo sapiens) (UniProt Q9NQU5). The test can be described thus: Inhibition of recombinant human PAK6 (382 to end residues) at 1 uM using RRRLSFAEPG as substrate measured after 40 mins in presence of [gamma33P]ATP by scintillation counting method relative to control.
Test [17] deals with Calcium/calmodulin-dependent protein kinase type 1G (Homo sapiens) (UniProt Q96NX5). The test can be described thus: Inhibition of full-length recombinant human CaMK1 gamma at 1 uM using KKLRRTLSFAEPG as substrate measured after 40 mins in presence of [gamma33P]ATP by scintillation counting method relative to control. The procedure, abridged:
as §1

The target in test [18] is Dual specificity tyrosine-phosphorylation-regulated kinase 3 (Homo sapiens) (UniProt O43781). In words: Inhibition of recombinant full-length human DYRK3 at 1 uM using RRRFRPASPLRGPPK as substrate measured after 40 mins in presence of [gamma33P]ATP by scintillation counting method relative to control.
Test [19] is filed under the species Homo sapiens. The test can be described thus: Inhibition of human Ros V2262A mutant (1883 to end residues) at 1 uM using KKKSPGEYVNIEFG as substrate measured after 40 mins in presence of [gamma33P]ATP by scintillation counting method relative to control. The procedure, abridged: as §1
The target of test [20] is Tyrosine-protein kinase ITK/TSK (Homo sapiens) (UniProt Q08881). The test can be described thus: Inhibition of recombinant human ITK (352 to 617 residues) at 1 uM using myelin basic protein as substrate measured after 40 mins in presence of [gamma33P]ATP by scintillation counting method relative to control.
Test [21] deals with A549. The test can be described thus: Induction of apoptosis in human A549 cells assessed as viable cells at 0.5 uM after 48 hrs by AnnexinV-FITC/PI staining-based flow cytometric analysis (reference value: 88.8%). Particulars: A549, 48 h, read-out: Activity. Type of test: functional. Background: In flow cytometry, cells or beads pass a laser one at a time.
The target of test [22] is BDNF/NT-3 growth factors receptor (Homo sapiens) (UniProt Q16620). In words: Inhibition of recombinant human TRKB (455 to end residues) at 1 uM using poly(Glu, Tyr) 4:1 as substrate measured after 40 mins in presence of [gamma33P]ATP by scintillation counting method relative to control.

SMILES strings stand for the structures.

Chain of Dual specificity mitogen-activated protein kinase kinase 3 (Homo sapiens) (P46734 whole entry): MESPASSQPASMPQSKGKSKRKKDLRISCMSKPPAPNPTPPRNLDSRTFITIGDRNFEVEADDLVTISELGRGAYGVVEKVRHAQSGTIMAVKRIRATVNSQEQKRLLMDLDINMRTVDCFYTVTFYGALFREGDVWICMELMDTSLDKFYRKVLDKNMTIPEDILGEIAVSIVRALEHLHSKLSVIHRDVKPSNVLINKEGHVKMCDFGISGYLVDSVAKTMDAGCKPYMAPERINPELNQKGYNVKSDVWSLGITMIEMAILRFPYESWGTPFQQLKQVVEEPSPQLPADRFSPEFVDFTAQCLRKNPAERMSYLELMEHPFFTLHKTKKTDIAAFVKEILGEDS
Chain of Mitogen-activated protein kinase 12 (Homo sapiens) (P53778 whole entry): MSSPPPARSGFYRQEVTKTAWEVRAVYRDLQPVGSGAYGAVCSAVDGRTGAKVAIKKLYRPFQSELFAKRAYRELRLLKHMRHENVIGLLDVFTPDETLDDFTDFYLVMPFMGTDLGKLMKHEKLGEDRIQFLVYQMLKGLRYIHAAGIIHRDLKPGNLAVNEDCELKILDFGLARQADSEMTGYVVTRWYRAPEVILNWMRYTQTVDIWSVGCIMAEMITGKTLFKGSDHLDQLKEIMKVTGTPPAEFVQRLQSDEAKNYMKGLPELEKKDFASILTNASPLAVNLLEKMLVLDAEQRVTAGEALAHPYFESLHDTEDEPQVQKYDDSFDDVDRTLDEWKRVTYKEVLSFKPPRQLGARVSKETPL
Chain of Tyrosine-protein kinase JAK2 (Homo sapiens) (O60674 whole entry): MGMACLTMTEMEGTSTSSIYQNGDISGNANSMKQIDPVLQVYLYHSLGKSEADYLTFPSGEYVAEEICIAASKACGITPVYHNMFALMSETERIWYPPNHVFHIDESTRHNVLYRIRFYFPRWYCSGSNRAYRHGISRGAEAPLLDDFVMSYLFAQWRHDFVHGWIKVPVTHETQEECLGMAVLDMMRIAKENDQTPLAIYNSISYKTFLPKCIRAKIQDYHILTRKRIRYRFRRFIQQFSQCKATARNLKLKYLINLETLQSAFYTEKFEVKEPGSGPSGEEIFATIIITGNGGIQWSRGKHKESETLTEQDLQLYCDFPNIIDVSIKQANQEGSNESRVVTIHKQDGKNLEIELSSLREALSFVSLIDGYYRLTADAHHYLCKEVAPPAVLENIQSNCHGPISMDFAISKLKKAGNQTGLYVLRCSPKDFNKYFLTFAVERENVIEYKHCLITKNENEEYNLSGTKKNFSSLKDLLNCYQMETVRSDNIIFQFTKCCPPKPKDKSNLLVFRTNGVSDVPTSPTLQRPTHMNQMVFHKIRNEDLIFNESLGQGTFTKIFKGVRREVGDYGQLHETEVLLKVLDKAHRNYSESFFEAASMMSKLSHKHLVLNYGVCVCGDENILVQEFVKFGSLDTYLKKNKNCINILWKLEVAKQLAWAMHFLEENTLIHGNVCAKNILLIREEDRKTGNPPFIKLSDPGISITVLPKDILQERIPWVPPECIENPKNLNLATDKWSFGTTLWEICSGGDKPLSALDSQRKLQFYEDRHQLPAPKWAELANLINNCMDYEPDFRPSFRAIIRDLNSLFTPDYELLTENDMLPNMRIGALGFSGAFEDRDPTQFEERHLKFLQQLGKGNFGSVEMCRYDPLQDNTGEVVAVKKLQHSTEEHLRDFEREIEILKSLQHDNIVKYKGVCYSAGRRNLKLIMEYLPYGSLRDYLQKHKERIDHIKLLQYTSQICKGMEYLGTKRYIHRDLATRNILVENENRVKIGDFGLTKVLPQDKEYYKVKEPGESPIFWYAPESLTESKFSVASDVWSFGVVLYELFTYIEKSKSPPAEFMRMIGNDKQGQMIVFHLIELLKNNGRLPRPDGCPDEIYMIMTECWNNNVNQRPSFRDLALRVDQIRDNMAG
Chain of Tyrosine-protein kinase FRK (Homo sapiens) (P42685 whole entry): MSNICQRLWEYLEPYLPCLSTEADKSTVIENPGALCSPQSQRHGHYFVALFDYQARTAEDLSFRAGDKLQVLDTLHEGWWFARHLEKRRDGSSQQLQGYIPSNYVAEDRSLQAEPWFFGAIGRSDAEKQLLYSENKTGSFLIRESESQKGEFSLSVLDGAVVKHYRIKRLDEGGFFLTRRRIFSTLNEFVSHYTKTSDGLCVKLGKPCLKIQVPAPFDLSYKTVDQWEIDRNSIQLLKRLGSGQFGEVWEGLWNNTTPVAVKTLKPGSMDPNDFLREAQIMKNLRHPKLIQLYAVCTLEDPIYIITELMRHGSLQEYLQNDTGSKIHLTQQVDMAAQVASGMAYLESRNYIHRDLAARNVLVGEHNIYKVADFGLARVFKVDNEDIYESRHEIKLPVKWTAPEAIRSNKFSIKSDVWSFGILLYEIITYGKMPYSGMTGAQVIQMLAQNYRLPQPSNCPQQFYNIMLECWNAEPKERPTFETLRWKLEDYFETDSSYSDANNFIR
Chain of Hepatocyte growth factor receptor (Homo sapiens), P08581 [Y1230D] (P08581 whole entry Y1230D): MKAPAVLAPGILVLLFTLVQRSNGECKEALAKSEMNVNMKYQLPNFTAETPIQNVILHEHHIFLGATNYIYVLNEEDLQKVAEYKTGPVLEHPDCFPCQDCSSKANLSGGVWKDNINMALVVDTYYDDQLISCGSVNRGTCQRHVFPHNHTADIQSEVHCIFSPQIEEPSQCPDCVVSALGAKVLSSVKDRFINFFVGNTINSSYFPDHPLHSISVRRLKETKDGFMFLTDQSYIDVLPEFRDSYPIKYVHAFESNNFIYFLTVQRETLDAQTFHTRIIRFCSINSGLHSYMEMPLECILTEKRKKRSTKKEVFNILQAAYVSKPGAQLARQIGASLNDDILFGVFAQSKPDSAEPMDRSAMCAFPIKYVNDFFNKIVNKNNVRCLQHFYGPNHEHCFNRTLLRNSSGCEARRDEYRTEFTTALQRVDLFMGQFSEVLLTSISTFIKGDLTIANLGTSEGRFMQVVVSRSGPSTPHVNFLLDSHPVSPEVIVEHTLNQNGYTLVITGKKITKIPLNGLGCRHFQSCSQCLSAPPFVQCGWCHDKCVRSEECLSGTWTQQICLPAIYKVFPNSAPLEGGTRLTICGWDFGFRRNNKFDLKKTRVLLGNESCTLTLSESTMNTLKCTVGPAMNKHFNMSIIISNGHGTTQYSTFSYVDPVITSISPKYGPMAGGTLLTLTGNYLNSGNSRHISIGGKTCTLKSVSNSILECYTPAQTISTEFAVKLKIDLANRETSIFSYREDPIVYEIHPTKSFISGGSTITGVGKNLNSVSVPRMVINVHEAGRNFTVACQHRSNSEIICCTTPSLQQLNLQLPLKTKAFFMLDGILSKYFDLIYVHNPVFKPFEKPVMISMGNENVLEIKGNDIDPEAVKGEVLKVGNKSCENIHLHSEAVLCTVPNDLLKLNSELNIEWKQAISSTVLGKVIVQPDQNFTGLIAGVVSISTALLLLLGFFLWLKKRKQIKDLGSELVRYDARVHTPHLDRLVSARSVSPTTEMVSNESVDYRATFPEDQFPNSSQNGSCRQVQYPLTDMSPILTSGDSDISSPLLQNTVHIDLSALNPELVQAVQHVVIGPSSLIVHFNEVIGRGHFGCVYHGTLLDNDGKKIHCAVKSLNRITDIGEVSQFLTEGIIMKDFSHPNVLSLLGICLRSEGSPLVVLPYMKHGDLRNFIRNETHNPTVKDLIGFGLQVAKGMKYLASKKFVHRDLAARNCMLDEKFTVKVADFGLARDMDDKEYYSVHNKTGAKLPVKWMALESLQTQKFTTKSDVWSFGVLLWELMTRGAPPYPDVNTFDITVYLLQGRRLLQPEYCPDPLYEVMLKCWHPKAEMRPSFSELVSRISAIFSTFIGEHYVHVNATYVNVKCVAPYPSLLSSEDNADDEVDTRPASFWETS
Chain of Dual specificity tyrosine-phosphorylation-regulated kinase 3 (Homo sapiens) (O43781 whole entry): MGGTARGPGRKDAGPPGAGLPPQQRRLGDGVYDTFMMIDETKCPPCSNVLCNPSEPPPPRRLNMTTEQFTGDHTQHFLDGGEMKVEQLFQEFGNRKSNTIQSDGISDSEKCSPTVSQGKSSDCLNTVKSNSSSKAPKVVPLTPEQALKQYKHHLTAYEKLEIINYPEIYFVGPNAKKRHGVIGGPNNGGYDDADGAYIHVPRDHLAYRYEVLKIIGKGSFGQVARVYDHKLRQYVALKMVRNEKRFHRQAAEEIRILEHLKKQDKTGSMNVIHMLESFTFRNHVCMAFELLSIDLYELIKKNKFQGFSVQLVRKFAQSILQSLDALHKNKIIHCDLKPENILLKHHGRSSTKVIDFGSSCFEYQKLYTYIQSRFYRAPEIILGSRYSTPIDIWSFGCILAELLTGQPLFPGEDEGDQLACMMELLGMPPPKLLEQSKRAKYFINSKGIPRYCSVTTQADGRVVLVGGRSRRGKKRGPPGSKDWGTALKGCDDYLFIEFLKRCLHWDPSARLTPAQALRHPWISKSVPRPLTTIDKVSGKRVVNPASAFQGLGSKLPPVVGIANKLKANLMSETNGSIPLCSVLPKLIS
Chain of Testis-specific serine/threonine-protein kinase 2 (Homo sapiens) (Q96PF2 whole entry): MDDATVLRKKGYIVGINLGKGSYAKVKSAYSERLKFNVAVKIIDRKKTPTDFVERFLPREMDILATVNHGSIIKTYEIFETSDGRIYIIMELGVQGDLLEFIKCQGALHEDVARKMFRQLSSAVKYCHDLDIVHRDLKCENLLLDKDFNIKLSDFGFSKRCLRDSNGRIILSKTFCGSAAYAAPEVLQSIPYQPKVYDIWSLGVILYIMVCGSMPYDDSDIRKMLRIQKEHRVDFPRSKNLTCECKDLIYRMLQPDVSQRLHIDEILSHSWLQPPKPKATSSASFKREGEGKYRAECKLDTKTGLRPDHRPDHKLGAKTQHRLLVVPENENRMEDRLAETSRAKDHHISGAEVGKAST
Chain of Mitogen-activated protein kinase 14 (Homo sapiens), Q16539 [T106M] (Q16539 whole entry T106M): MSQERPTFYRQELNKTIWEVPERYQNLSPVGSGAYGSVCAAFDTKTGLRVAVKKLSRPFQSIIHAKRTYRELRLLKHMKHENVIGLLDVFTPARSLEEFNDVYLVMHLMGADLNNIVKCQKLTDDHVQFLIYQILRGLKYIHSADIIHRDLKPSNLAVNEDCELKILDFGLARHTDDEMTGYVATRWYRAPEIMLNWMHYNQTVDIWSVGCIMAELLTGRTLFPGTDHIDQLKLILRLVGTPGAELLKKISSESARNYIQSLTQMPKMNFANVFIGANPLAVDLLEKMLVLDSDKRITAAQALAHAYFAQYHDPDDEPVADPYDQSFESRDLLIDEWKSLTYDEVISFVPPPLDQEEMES

For orientation: inhibition means the drop in the measured response relative to a control, in per cent. In the case of `CN(C)C(=O)c1cc2cnc(Nc3ccc(NC(=O)CCCCCCCN=C=S)cc3)nc2n1C1CCCC1`, the inhibition in [1] was 90%; in test [2], 4%; in [3], 68%; in test [4], 15%; in test [5] it was 0%; in [6] it was 75%. Besides, the inhibition in the test listed under Homo sapiens [7] is 1%; in test [8], 5%; in the test with A549 [9] it was “Dose-dependent effect”; in test [10], 4%; in [11], -3%; in the test listed under Homo sapiens [12], 77%. Further, the inhibition is 23% in [13]; -3% in test [14]; 4% in test [15]; 9% in [16]; 21% in test [17]; 17% in test [18]. Also, the inhibition stood at 0% in the test listed under Homo sapiens [19], 91% in test [20] and 92% in test [22]. The inhibition at 0.5 µM in the test with HepG2 was 23%. In addition, the viability at 0.5 µM in the test on A549 [21] worked out at 78.8%.

The values above are taken from ChEMBL document CHEMBL4376814, “Novel cyclin-dependent kinase 9 (CDK9) inhibitor with suppression of cancer stemness activity against non-small-cell lung cancer” (Eur J Med Chem, 2019).
